Laboratory results as given in ChEMBL document CHEMBL1764957, “Inhibitors and promoters of tubulin polymerization: synthesis and biological evaluation of chalcones and related dienones as potential anticancer agents” (Bioorg Med Chem, 2011).
The source made the active and inactive calls. The calls are words filed in the database; no cut-off is given here.

Experiments:
[1] = Cytotoxicity against human 8226/DOX40 cells after 72 hrs by fluorometric assay; assay type: functional, cell-based
How it was run: (§1)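 Fluorometric microculture cytotoxicity assay (FMCA). Cell suspensions (10,000–20,000 cells per mL) were exposed at 37 °C for 72 h to six concentrations from 0.016 to 50, added from DMSO stocks (at most 1% DMSO final). Cells were washed with PBS and given fluorescein diacetate (10 µg/mL). Fluorescence at 485/520 nm was read after 40 min. Survival index is relative to untreated wells. Duplicate wells, experiment repeated twice.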

[2] = tested on: U-937/GTB; assay: Cytotoxicity against human U937/GTB cells after 72 hrs by fluorometric assay; assay type: functional, cell-based; how it was run: as §1
[3] = Cytotoxicity against human vincristine-resistant […] cells after 72 hrs by fluorometric assay; assay type: functional, cell-based; how it was run: as §1
[4] = tested on: H69AR; assay: Cytotoxicity against human H69AR cells after 72 hrs by fluorometric assay; assay type: functional, cell-based; how it was run: as §1
[5] = tested on: CCRF-CEM; assay: Cytotoxicity against human CCRF-CEM cells after 72 hrs by fluorometric assay; assay type: functional, cell-based; how it was run: as §1
[6] = target: T1, Tubulin (Sus scrofa) (UniProt P02554+P02550); assay: Effect on pig tubulin polymerization assessed as microtubule stabilization at 25 uM; assay type: protein assay
How it was run: (§2)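 Kit assay with porcine tubulin, standard protocol, read by fluorescent reporter enhancement. Test substances were dissolved in DMSO and run at 5 and 25. Docetaxel (stabilizing control) and vincristine (destabilizing control) were diluted in PBS and used at 3. The experiment was run twice and mean values were reported.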

[7] = tested on: RPMI-8226; assay: Cytotoxicity against human RPMI8226 cells after 72 hrs by fluorometric assay; assay type: functional, cell-based; conditions: RPMI-8226, 72 h; how it was run: as §1
[8] = Cytotoxicity against human CEM/VM1 cells after 72 hrs by fluorometric assay; assay type: functional, cell-based; conditions: CEM-VM1, 72 h; how it was run: as §1
[9] = tested on: NCI-H69; assay: Cytotoxicity against human NCI-H69 cells after 72 hrs by fluorometric assay; assay type: functional, cell-based; conditions: NCI-H69, 72 h; how it was run: as §1
[10] = tested on: ACHN; assay: Cytotoxicity against human ACHN cells after 72 hrs by fluorometric assay; assay type: functional, cell-based; how it was run: as §1
[11] = Cytotoxicity against human 8226/LR-5 cells after 72 hrs by fluorometric assay; assay type: functional, cell-based; how it was run: as §1
[12] = target: T1, Tubulin (Sus scrofa); assay: Inhibition of pig tubulin polymerization at 25 uM; assay type: protein assay; how it was run: as §2
[13] = target: T1, Tubulin (Sus scrofa); assay: Effect on pig tubulin polymerization assessed as microtubule stabilization at 3 uM; assay type: protein assay; how it was run: as §2
[14] = target: T1, Tubulin (Sus scrofa); assay: Inhibition of pig tubulin polymerization at 3 uM; assay type: protein assay; how it was run: as §2
[15] = Homo sapiens, H69AR, 72 h, read-out: IC50

T1 sequence (P02550 whole entry, looked up): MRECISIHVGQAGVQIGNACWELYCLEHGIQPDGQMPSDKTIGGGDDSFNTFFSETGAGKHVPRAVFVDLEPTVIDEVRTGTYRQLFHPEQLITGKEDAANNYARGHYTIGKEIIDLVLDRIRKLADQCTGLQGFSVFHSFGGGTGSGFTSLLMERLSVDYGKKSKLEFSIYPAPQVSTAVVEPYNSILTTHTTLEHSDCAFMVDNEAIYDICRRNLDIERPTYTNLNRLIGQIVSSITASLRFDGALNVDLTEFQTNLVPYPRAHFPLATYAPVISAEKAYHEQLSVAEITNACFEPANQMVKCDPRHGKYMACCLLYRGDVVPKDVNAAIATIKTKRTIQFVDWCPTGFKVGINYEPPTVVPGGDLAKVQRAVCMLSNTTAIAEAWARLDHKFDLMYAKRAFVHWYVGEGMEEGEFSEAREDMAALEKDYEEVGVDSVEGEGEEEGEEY
T1 sequence (P02554 whole entry, looked up): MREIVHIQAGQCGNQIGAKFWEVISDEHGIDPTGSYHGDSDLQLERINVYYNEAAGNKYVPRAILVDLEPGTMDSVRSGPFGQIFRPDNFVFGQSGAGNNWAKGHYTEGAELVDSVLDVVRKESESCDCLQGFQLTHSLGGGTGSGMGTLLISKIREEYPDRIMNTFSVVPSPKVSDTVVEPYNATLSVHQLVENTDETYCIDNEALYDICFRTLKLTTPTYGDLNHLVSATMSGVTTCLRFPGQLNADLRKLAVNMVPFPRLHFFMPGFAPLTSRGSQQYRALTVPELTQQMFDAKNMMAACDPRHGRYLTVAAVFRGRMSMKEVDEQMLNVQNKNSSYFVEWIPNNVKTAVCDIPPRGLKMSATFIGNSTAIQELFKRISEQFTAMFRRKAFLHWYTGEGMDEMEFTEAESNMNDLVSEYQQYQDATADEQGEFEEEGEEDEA

Activity [6] | inhibition [12] | Activity [13] | inhibition [14] | Structure (SMILES) | IC50 [1] | IC50 [2] | IC50 [3] | IC50 [4, 15] | IC50 [5] | IC50 [7] | IC50 [8] | IC50 [9] | IC50 [10] | IC50 [11] | IC50 ([4]; h69ar)
Active | – | – | – | O=C(/C=C/C=C/c1cn(Cc2ccccc2)c2ccccc12)c1cc(Cl)cc(Br)c1O | 42.3 µM | 49 µM | 54 µM | 48.5 µM | 280 µM | 119 µM | 89 µM | 11.1 µM | 17 µM | 70 µM | –
– | inactive | – | – | O=C(/C=C(\O)c1cc(Cl)cc(Br)c1O)/C=C/c1ccccc1 | 19.1 µM | 18.1 µM | 23.9 µM | 25.5 µM | 34.1 µM | 27.9 µM | 24.1 µM | 9.4 µM | 37.8 µM | 33.5 µM | –
– | Active | – | – | CCN(CC)c1ccc(/C=C/C(=O)c2cc(Br)cc(Br)c2O)cc1 | 7.7 µM | 8.2 µM | 9.6 µM | 38.8 µM | 20.1 µM | 26.1 µM | 13.1 µM | 7.1 µM | 69 µM | 9.9 µM | –
– | – | Active | – | CC(=O)O[C@@]12CO[C@@H]1C[C@H](O)[C@@]1(C)C(=O)[C@H](O)C3=C(C)[C@@H](OC(=O)[C@H](O)[C@@H](NC(=O)OC(C)(C)C)c4ccccc4)C[C@@](O)([C@@H](OC(=O)c4ccccc4)[C@H]21)C3(C)C | – | – | – | – | – | – | – | – | – | – | –
– | – | – | Active | CC[C@]1(O)C[C@H]2CN(CCc3c([nH]c4ccccc34)[C@@](C(=O)OC)(c3cc4c(cc3OC)N(C=O)[C@H]3[C@@](O)(C(=O)OC)[C@H](OC(C)=O)[C@]5(CC)C=CCN6CC[C@]43[C@@H]65)C2)C1 | – | – | – | – | – | – | – | – | – | – | –

Further lines, the compound ahead of its results:

Structure (SMILES) | Activity [6] | inhibition [12] | Activity [13] | inhibition [14] | IC50 [1] | IC50 [2] | IC50 [3] | IC50 [4, 15] | IC50 [5] | IC50 [7] | IC50 [8] | IC50 [9] | IC50 [10] | IC50 [11] | IC50 ([4]; h69ar)
O=C(/C=C/c1ccccc1)c1cc(Cl)cc(Br)c1O | – | Active | – | – | 12.4 µM | 20 µM | 24.2 µM | 26.4 µM | 37.6 µM | 18.7 µM | 22.3 µM | 10.3 µM | 48.9 µM | 13.2 µM | –
CCN(CC)c1ccc(/C=C/C(=O)c2cc(Cl)cc(Br)c2O)cc1 | – | Active | – | – | 9.7 µM | 9.3 µM | 8.8 µM | 24.5 µM | 14.8 µM | 29.4 µM | 14.5 µM | 5.2 µM | 164 µM | 9.4 µM | –
O=C(/C=C/c1cccs1)c1cc(Cl)cc(Br)c1O | – | Active | – | – | 26.5 µM | 42.5 µM | 32.6 µM | 56.1 µM | 152 µM | 79 µM | 48.9 µM | 20 µM | 44.2 µM | 23.3 µM | –
COc1ccc(/C=C/C(=O)c2cc(Cl)cc(Br)c2O)cc1 | – | inactive | – | – | 16.9 µM | 45 µM | 77 µM | 42.6 µM | 111 µM | 80 µM | 45.8 µM | 16.4 µM | 49.4 µM | 46 µM | –
O=C(/C=C/C=C/c1ccccc1)c1cc(Cl)cc(Br)c1O | – | Active | – | – | 14.2 µM | 36.6 µM | 31.7 µM | – | 129 µM | 48.8 µM | 48.6 µM | 19.9 µM | 93 µM | 23.4 µM | Non-toxic
O=C(/C=C/c1ccc(C(F)(F)F)cc1)c1cc(Cl)cc(Br)c1O | – | inactive | – | – | 22.5 µM | 14.9 µM | 24.4 µM | 33.2 µM | 15.4 µM | 20.8 µM | 31.1 µM | 11.5 µM | 49.4 µM | 22.3 µM | –
